How the values were obtained:
[1] = Binding affinity against glycine receptor was measured using radioligand ([3H]strychnine) binding assay
[2] = species on record: Rattus norvegicus; assay: Compound was tested for inhibition of ethanol potentiation in rat.; format: functional
How it was run: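 Nonfasted male rats received test drug or vehicle (distilled H2O or 0.5% methocel). EtOH (10 mL of 20% solution/kg, ip) followed at 15, 30, 60 or 120 min post-drug; the vehicle group got it at 15 min. Rats were watched about 10–15 min for loss of righting reflex lasting 1 min. Dose response at peak time used 10/dose; ED50 by Berkson.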

[3] = Binding affinity against Muscarinic acetylcholine receptor was measured using radioligand ([3H]QNB) binding assay
[4] = species on record: Rattus norvegicus; assay: Compound was tested for inhibition of conditioned avoidance response (CAR ); format: functional
How it was run: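 Rats trained to avoid an electric shock, test compound given orally, and block of the conditioned avoidance response scored. ED50 (mg/kg, po) with fiducial limits by the method of Berkson.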

[5] = target: T1, Adrenergic receptor alpha-1 (Rattus norvegicus, UniProt P15823+P23944+P43140)
T1 sequence (P15823 whole entry): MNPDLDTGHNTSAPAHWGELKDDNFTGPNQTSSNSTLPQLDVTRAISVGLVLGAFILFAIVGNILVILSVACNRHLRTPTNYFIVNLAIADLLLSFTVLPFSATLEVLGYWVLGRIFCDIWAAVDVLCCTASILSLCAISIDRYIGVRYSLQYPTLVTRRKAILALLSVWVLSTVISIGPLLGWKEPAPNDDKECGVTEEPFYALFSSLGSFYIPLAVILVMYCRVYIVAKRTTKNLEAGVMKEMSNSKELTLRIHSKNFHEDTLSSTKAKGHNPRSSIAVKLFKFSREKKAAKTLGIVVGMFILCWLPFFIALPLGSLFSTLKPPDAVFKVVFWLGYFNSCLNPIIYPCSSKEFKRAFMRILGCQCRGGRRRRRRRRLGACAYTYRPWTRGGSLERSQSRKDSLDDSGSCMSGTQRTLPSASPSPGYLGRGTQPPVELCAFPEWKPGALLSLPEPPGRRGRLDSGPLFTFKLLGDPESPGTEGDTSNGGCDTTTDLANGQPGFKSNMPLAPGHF
T1 sequence (P23944 whole entry): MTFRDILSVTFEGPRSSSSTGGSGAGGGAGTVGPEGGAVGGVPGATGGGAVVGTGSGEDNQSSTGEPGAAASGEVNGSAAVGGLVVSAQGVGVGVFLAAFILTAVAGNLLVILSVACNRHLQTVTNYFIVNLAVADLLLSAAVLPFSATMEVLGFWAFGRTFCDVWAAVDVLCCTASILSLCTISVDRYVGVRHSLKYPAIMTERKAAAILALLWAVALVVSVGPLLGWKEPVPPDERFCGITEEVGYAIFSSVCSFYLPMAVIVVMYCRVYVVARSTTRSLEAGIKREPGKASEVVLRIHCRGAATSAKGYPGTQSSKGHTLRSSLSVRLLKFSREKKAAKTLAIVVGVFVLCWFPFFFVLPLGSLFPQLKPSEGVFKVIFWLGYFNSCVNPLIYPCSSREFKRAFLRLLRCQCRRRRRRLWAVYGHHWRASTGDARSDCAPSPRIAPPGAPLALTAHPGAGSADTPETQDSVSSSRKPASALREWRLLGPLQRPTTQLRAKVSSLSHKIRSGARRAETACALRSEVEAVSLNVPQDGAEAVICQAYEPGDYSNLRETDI
T1 sequence (P43140 whole entry): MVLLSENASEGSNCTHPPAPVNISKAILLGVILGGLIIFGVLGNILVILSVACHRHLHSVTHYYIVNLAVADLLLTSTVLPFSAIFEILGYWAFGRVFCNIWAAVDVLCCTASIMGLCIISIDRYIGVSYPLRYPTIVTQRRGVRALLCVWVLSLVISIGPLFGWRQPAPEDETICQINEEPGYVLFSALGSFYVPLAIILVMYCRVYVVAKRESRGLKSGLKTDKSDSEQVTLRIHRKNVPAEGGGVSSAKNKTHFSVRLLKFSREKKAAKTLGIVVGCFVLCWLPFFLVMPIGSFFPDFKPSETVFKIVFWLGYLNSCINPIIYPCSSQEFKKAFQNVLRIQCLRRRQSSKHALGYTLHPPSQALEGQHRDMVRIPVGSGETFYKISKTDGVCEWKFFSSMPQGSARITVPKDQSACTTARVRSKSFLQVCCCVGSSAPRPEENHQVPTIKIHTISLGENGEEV

In the case of Cl.O=C1CC2(CCCC2)CC(=O)N1CCCCN1CCN(c2nsc3ccccc23)CC1 [TIOSPIRONE HYDROCHLORIDE], the IC50 [1] is reported as > 1 µM, the ED50 [2] is reported as 9.3 mg/kg and the IC50 [3] is reported as > 1 µM. The ED50 [4] was 10.5 mg/kg and the IC50 [5] was 0.047 µM.

Reference: ChEMBL document CHEMBL1123413, “Synthesis and biological evaluation of 1-(1,2-benzisothiazol-3-yl)- and (1,2-benzisoxazol-3-yl)piperazine derivatives as potential antipsychotic agents” (J Med Chem, 1986)
